Assay results of several laboratories.
Protocols differ between the studies behind these lines.
RAF1: RAF proto-oncogene serine/threonine-protein kinase (RAF1, Homo sapiens, UniProt P04049)
RAF1 Y340D/Y341D: RAF proto-oncogene serine/threonine-protein kinase (RAF1, Homo sapiens, UniProt P04049, Y340D/Y341D)

`CNC(=O)c1cc2c(Oc3ccc(NC(=O)C4(C(=O)Nc5ccc(F)cc5)CC4)cc3)ccnc2cc1OC` gave an inhibition of 83% (RAF1; enzyme activity; inhibitor; radiometric; 1 µM).
For `Cc1cc(NC(=O)c2cccc3cc(-c4cccc5[nH]nc(N)c45)ccc23)ccc1F`, the activity vs control was 97% (RAF1; enzyme activity; inhibitor; 0.1 µM).
The remaining activity of `CC(C)(C)c1nc(-c2cccc(NS(=O)(=O)c3c(F)cccc3F)c2F)c(-c2ccnc(N)n2)s1` is reported as 1% (RAF1 Y340D/Y341D; enzyme activity; inhibitor; radiometric; 1 µM).
`COc1cc(Cl)c(C(=O)N[C@@H](CN[C@H]2CC[C@@H](N)CC2)Cc2ccc(C#N)cc2)cc1-c1ccc(CN[C@H](C)c2ccc(C)cc2)o1` has a remaining activity of 97% (RAF1; enzyme activity; inhibitor; 1 µM).
`O=C(Nc1cnn(-c2csc(C(=O)NC3COC3)c2)c1)Nc1c(F)cccc1Cl` gave a remaining activity of 92.5% (RAF1; enzyme activity; inhibitor; 5 µM).
`Cc1ccc(C(=O)Nc2ccc(CN3CCN(C)CC3)c(C(F)(F)F)c2)cc1C#Cc1cnc2cccnn12` has a remaining activity of 61% (RAF1; enzyme activity; inhibitor; 23.5 nM).
The remaining signal of `C[C@@H]1CCN(C(=O)CC#N)C[C@@H]1N(C)c1ncnc2[nH]ccc12` is reported as 95.5% (RAF1; cell-free assay; inhibitor; 0.5 µM).
`CS(=O)(=O)Nc1cccc(-c2csc(NC(=O)CSc3nc4nccnc4c(=O)n3CCc3ccccc3)n2)c1` has an inhibition of -1% (RAF1 Y340D/Y341D; enzyme activity; inhibitor; 10 µM).
`Cc1ccc(C(=O)NCc2ccsc2)cc1C#Cc1cn(C(C)C)c2ncnc(N)c12` has an activity vs control of 15% (RAF1; enzyme activity; inhibitor; 1 µM).
With `O=C(Nc1cnn(-c2csc(C(=O)NC3COC3)c2)c1)Nc1ccccc1Cl` the remaining activity was 87% (RAF1; enzyme activity; inhibitor; 5 µM).
With `Cc1[nH]c(/C=C2\C(=O)Nc3ccc(F)cc32)c(C)c1C(=O)N[C@H]1CCN(C(=O)N(C)C)C1` the remaining activity was 118% (RAF1; enzyme activity; inhibitor; 0.1 µM).
`Nc1cnc(N2CCc3cc(S(=O)(=O)Nc4c(F)cc(Cl)cc4F)cc(N4CCCC4=O)c32)nc1` gave a remaining binding of 79% (RAF1; cell-free assay; competition with immobilised ligand; 1 µM).
With `Cc1ccc(Nc2nccc(N(C)c3ccc4c(C)n(C)nc4c3)n2)cc1S(N)(=O)=O` the inhibition was 77% (RAF1; enzyme activity; inhibitor; 0.3 µM).
`c1ccc(N2CCN(Cc3nc4ccccc4[nH]3)CC2)nc1` has a remaining binding of 100% (RAF1; binding; competition with immobilised ligand; 1 µM).
`COc1cc(-c2cc(-c3ccc(N4CCNCC4)cc3)cnc2N)cc(OC)c1OC` has an inhibition of 2% (RAF1; enzyme activity; inhibitor; 1 µM).
With `CS(=O)(=O)c1cc(C2(NC(=O)c3cncc4c3cnn4-c3ccc(F)cc3)CC2)ccn1` the remaining binding was 100% (RAF1; cell-free assay; competition with immobilised ligand; 1 µM).
The inhibition of `CN(C)C1CCN(CC#Cc2nn(C3CCCC3)c3nc(NCc4ccccc4)ncc23)C1` (stereo not drawn) is reported as -4% (RAF1 Y340D/Y341D; enzyme activity; inhibitor; FRET; 1 µM).
For `COc1cc2ncnc(Nc3ccc(Oc4ccccc4)c(C)c3C)c2cc1OC`, the inhibition was -6% (RAF1 Y340D/Y341D; enzyme activity; inhibitor; 1 µM).
For `N#CCCc1ccc2c(c1)-c1[nH]c3ccc([N+](=O)[O-])cc3c1CC(=O)N2`, the remaining signal was 104% (RAF1; cell-free assay; 0.5 µM).
The remaining binding of `CCOC(=O)c1cc2cc(-c3cc(C(=O)NCc4ccc(C(=O)O)cc4)nn3C)ccc2[nH]1` is reported as 100% (RAF1; cell-free assay; competition with immobilised ligand; 0.1 µM).
`CC(C)c1ccc(NC(=O)c2cccs2)c(-c2nc3ccccc3[nH]c2=O)c1` has an activity vs control of 96% (RAF1; enzyme activity; inhibitor; 1 µM).
For `CCN(CC)c1ccc(C2=NNC(=O)CC2C)cc1[N+](=O)[O-]` (stereo not drawn), the remaining activity was 90% (RAF1; enzyme activity; inhibitor; 10 µM).
With `N#Cc1ccc(Nc2ccc3[nH]c(=O)[nH]c3c2)c(Cl)c1` the remaining binding was 68% (RAF1; cell-free assay; competition with immobilised ligand; 1 µM).
`CNCc1ccc(-c2cc(-c3nc(-c4ccc(S(=O)(=O)C(C)C)cc4)cnc3N)on2)cc1` gave an inhibition of 10% (RAF1; enzyme activity; inhibitor; 2 µM).
The remaining binding of `CCS(=O)(=O)c1cc2cc(C[C@](O)(CC(C)(C)c3ccc(F)cc3C(N)=O)C(F)(F)F)[nH]c2cn1` is reported as 83% (RAF1; cell-free assay; competition with immobilised ligand; 1 µM).
`O=C1NC(=O)c2cc(Nc3ccc(F)cc3)c(Nc3ccc(F)cc3)cc21` gave a remaining signal of 81.9% (RAF1; cell-free assay; 0.5 µM).
With `O=C(O)[C@@H]1[C@@H](Cn2nnc3ccccc3c2=O)CC[C@H]1C(=O)c1ccc(OCCC2CCOCC2)cc1` the remaining binding was 100% (RAF1; cell-free assay; competition with immobilised ligand; 1 µM).
For `CCN(CC)CCNC(=O)c1c(C)[nH]c(/C=C2\C(=O)Nc3ccc(F)cc32)c1C`, the remaining activity was 95% (RAF1; enzyme activity; inhibitor; 0.1 µM).
The remaining binding of `CC(=O)N1CCC(c2ccc(C(=O)NC(=N)N)cc2C(F)(F)F)CC1` is reported as 100% (RAF1; cell-free assay; competition with immobilised ligand; 1 µM).
The remaining signal of `Cc1ccc(NC(=O)c2ccc(C)c(C(F)(F)F)c2)cc1C#Cc1nn(C2CCC(O)CC2)c2ncnc(N)c12` (stereo not drawn) is reported as 24% (RAF1; cell-free assay; 10 µM).
